Test results taken from ChEMBL document CHEMBL1151173, “Sesquiterpene lactones from Montanoa hibiscifolia that inhibit the transcription factor NF-kappa B” (J Nat Prod, 2004).

Experiments:
Jurkat = test: Inhibition of NF-kappaB binding to DNA in TNF-alpha-stimulated human Jurkat T cells pretreated for 1 hr before TNFalpha stimulation; assay type: cell-based
Outline: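 Jurkat T cells (RPMI 1640, 10% FCS, penicillin/streptomycin) were pretreated 1 h with compound at various concentrations, then stimulated 1 h with 200 U/mL TNF-α. High-salt detergent total extracts (10-20 µg protein) were incubated 25 min at room temperature with poly(dI-dC), BSA and a 33P-labeled NF-κB oligonucleotide. The EMSA value is the lowest concentration giving complete inhibition of DNA binding. Run in duplicate.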

RAW264.7 [1] = test: Inhibition of NF-kappaB binding to DNA in LPS-stimulated mouse RAW264.7 cells pretreated for 1 hr before LPS stimulation
RAW264.7 [2] = test: Cytotoxicity against mouse RAW264.7 cells by trypan blue exclusion method; assay type: cell-based

Row | SMILES | Lowest concentration giving complete inhibition of NF-kappaB DNA binding (Jurkat) [µM] | Activity (RAW264.7 [1]) [µM] | Activity (RAW264.7 [2])
1 | C=C1C(=O)O[C@H]2/C=C(\C)CC/C=C(/C)C(=O)[C@H](OC(=O)[C@@]3(C)O[C@H]3C)[C@@H]12 | 50 | 20 | Non-toxic
2 | C=C1C(=O)O[C@H]2/C=C(\C)CC/C=C(/C)[C@@H](OC(=O)/C(C)=C/C)[C@H](O)[C@@H]12 | 100 | 20 | Non-toxic
3 | C=C1C(=O)O[C@@H]2C3O[C@]3(C)CC/C=C(\C)CC[C@@H]12 (stereo partly specified) | 20 |  | 
4 | C=C1CCC=C(C)[C@@]2(O)[C@H](OC(=O)[C@]3(C)O[C@@H]3C)[C@@H]3[C@@H](OC(=O)[C@@H]3C)[C@H]12 | 200 |  | 
5 | C=C1C(=O)O[C@@H]2[C@H]1[C@@H](OC(=O)[C@]1(C)O[C@@H]1C)C(=O)[C@@]1(C)C=CC[C@@](C)(O)[C@@H]21 | 10 | 10 | Non-toxic
